VIM-2 inh: VIM-2 metallo-beta-lactamase inhibitors, primary screen, biochemical, epi-absorbance readout, Pseudomonas aeruginosa enzyme; purified VIM-2, nitrocefin hydrolysis, epi-absorbance fluorescence; 290,000 tested, 0.89% active; inhibition, % at 5.6 µM;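 active means inhibition above the mean of all tested compounds plus 3 SD, cutoff set per screening run, cut at about 7.5% in these data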;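 further: red hydrolysis product quenches plate fluorescence so inhibitors raise well fluorescence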
IMP-1 inh: IMP-1 metallo-beta-lactamase inhibitors, primary screen, biochemical, epi-absorbance readout, Pseudomonas aeruginosa enzyme; 290,000 tested, 0.45% active; AID 1556, 2009; purified IMP-1, nitrocefin hydrolysis, epi-absorbance fluorescence; inhibition, % at 5.6 µM;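 active means inhibition above the mean plus 3 SD of all compounds in the same screening run, cut at about 4.5% in these data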
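system = purified recombinant IMP-1 beta-lactamase | amount = 0.2 nM IMP-1, as dispensed | medium = HEPES buffer pH 7.1 with ZnSO4 and Brij 35 | times = 25 °C, 15 min preincubation, 25 min reaction | detection = plate fluorescence quenching by hydrolysis product, ex 480/em 530 nm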
M18AAP inhibitor: PfM18AAP inhibitors, malaria aminopeptidase, primary screen, biochemical, QFRET, recombinant enzyme. H-Glu-NHMec fluorogenic cleavage. inhibition, % at 7.35 µM. 290,000 tested, 1.2% active. AID 1822, 2009;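 active means inhibition above the campaign mean inhibition over all tested compounds plus 3 SD, cut at about 28% in these data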
CTSL1 counter: Fasciola hepatica cathepsin L1 inhibitors, primary screen, counter-screen for PFM18AAP inhibitor project, biochemical, QFRET, fluorogenic peptide substrate; recombinant F. hepatica cathepsin L1, Z-Leu-Arg-MCA fluorescence; inhibition, % at 5.96 µM; 300,000 tested, 0.49% active;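 active means inhibition above the mean of all tested compounds plus 3 SD, set per screening campaign, cut at about 17% in these data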
Numbers stand for hits; . = inactive; / = no result shown. Only some compounds are listed: those with a hit (about 2.7% of all), similar ones and a draw of the others.

SMILES	VIM-2 inh	IMP-1 inh	M18AAP inhibitor	CTSL1 counter
CC(C)c1ccc(CNC(=O)C(=O)NCCCn2ccnc2)cc1	.	30.0	.	.
C=CCn1c(SCc2nc3sc4c(c3c(=O)[nH]2)CCCC4)nc2ccccc2c1=O	.	.	.	.
CCCc1nnc(N2C(=O)c3cccc4cccc(c34)C2=O)s1	8.7	.	.	.
COc1ccc(CN=C(C)c2c(C(F)(F)F)[nH]n(-c3nc4ccccc4s3)c2=O)cc1	.	.	.	17.7
COc1cc(C2C(C#N)=C(N)Oc3cc(N(C)C)ccc32)cc2c1OCO2 (stereo not given)	.	.	30	.
N/C(CCS(=O)(=O)c1ccc(Cl)cc1)=N\OC(=O)c1ccccc1C(F)(F)F	.	.	.	19
COc1ccc(NC(=O)Nc2nnc(Cc3ccc(F)cc3)s2)cc1	.	.	.	/
Cc1ccc(NC(=O)c2cc(=O)[nH]c3ccccc23)cc1C	.	.	.	/
Cc1cc(/C=N/NC(N)=S)c(C)n1-c1ccc(Cl)cc1	.	.	.	17.1
O=C(O)CC(CP(=O)(c1ccccc1)c1ccccc1)C(=O)O (stereo not given)	.	.	.	.
CC(C)N=C1NN=C(c2ccc(F)cc2)CS1	.	.	.	17
CCOC(=O)C1CCN(S(=O)(=O)c2ccc3[nH]c(=O)c(=O)[nH]c3c2)CC1	.	.	.	.
CCOC(=O)c1cnc2ccc(C(=O)OC)cc2c1NCCN1CCOCC1	.	.	.	.
Cc1ccc(/C=N/NC(=S)N2CCOCC2)cc1	.	.	40.2	27.6
O=C(COc1ccc2c3c(c(=O)oc2c1)CCC3)N[C@@H](CSCc1ccccc1)C(=O)O	.	.	.	.
CSC1=C(C#N)C(=O)NC(c2ccc(Cl)cc2)S1 (stereo not given)	.	.	.	.
O=C(N/C(=C/C=C/c1ccccc1)C(=O)N1CCCCC1)c1ccc([N+](=O)[O-])cc1	.	.	.	18
O=C(NNC(=O)c1ccc2c(c1)OCO2)NC1CCCCC1	.	.	30.5	.
Cc1csc(N/N=C/c2ccccc2F)n1	.	.	.	.
COc1ccc(OC)c(S(=O)(=O)Nc2ccc(-c3ccc4nncn4n3)cc2)c1	/	/	/	.
CCc1ccccc1NC(=O)CSc1nnc([C@H](CCSC)NC(=O)OC(C)(C)C)o1	.	.	.	54
CC(C)Nc1ncnc2c1cnn2-c1ccccc1	.	.	.	.
Cc1ccc(CC(=S)N2CCOCC2)cc1	.	.	28.7	.
COc1cccc2c3c(c(C)nc12)CCN3c1ccccc1	11	.	.	.
O=C(NC(=S)NNC(=O)c1ccccc1O)c1ccccc1	.	.	30	.
SMILES	VIM-2 inh	IMP-1 inh	M18AAP inhibitor	CTSL1 counter
CCOC(=O)c1cn(CC(=O)Nc2cccc(F)c2)nn1	.	.	.	.
CCCN1CCN(CCCNC(=O)c2ccc3c(Cl)c4c(nc3c2)CCCC4)CC1	8.4	.	.	.
O=C(CCc1ccccc1)NNC(=S)NC(=O)c1ccccc1	.	.	.	.
Cc1c(NC(=O)C(C)OC(=O)c2sc3ccccc3c2Cl)c(=O)n(-c2ccccc2)n1C (stereo not given)	.	.	.	.
O=C1CN(C(=O)COC(=O)c2cc(S(=O)(=O)N3CCOCC3)ccc2Cl)c2ccccc2N1	.	.	.	.
OCCCc1nc2n(n1)C(c1cccs1)C=C(c1ccccc1)N2 (stereo not given)	8.4	.	.	.
CCOC(=O)c1cc(-c2ccccc2)n(CCC(=O)O)c1C	.	.	.	.
Cc1cc(C)c([N+](=O)[O-])cc1-c1ccc(/C=N/c2c(-c3ccco3)nc3ccccn23)o1	.	9.2	.	.
O=C(CS(=O)(=O)c1ccccc1)NCc1ccccc1	.	.	.	.
CCOC(=O)C1(CCCc2ccccc2)CCN(C(=O)c2cnn(CC)c2)CC1	.	.	.	.
CC(=O)Nc1ccccc1-c1ccc(C)o1	.	.	.	.
CCCc1nc2sc3c(SCC(=O)NCc4ccco4)ncnc3c2c2c1CCC2	.	15	.	.
c1ccc2[nH]c(CSc3ncnc4c3oc3ccccc34)nc2c1	.	.	.	.
Cc1ccc(Nc2nc(N3CCN(C)CC3)nc(N)c2[N+](=O)[O-])cc1C	.	.	.	.
COc1ccc(CNc2nc(NCc3ccc(OC)cc3)n(C(=O)c3ccccc3[N+](=O)[O-])n2)cc1	.	.	.	.
COc1cc(OC)cc(C(=O)N[C@H](C(=O)OCC(=O)c2ccc(F)cc2)C(C)C)c1	.	.	.	18
CCOC(=O)N1CCc2[nH]c3ccc(C)cc3c2C1	8.8	.	.	.
COc1cccc2c1C(=O)c1c(O)c3c(c(O)c1C2=O)C[C@@](O)(C(=O)CO)C[C@@H]3O[C@H]1C[C@H](N)[C@H](O)[C@H](C)O1	24	5.7	28	.
O=C(O)C1=C(C(=O)Nc2ccc(F)c(Cl)c2)CCCC1	.	10	.	.
CCOC(=O)C1CCN(S(=O)(=O)c2ccc3[nH]c4c(c3c2)CCCC4)CC1	8.1	.	.	.
COC(=O)CSc1nnc([C@H](CC(C)C)NC(=O)OC(C)(C)C)o1	.	.	.	52
CCCn1c(=O)c2sccc2n2c(CCCC(=O)NCc3cccnc3)nnc12	.	.	.	.
CSCC[C@H](NC(=O)OC(C)(C)C)c1nnc(SCC(=O)Nc2ccc(C)cc2C)o1	.	.	.	68
Cc1ccccc1C(=O)N1CCN(C(c2ccccc2)c2ccccc2)CC1	.	33	.	.
Cn1c(=O)c2sccc2n2c(CCCC(=O)NCc3cccnc3)nnc12	11.0	.	.	.
SMILES	VIM-2 inh	IMP-1 inh	M18AAP inhibitor	CTSL1 counter
Cc1cc(C)c(OCC(=O)OCC(=O)N2c3ccccc3CC2C)c(C)c1 (stereo not given)	/	/	/	.
O=C(c1cnn(C(=O)COc2ccc(Cl)cc2)c1)c1ccccc1O	.	.	30	.
N/C(CCS(=O)(=O)c1ccc(Cl)cc1)=N\OC(=O)c1ccc(Cl)cc1	.	.	.	17
CCc1c(C(=O)Nc2ccccc2)c(C)[nH]c(=S)c1C#N	.	.	.	.
N#Cc1cc(C(=O)c2ccccc2O)cn(-c2ccc(Cl)cc2)c1=O	.	5.4	.	.
Cc1nn(CCCC(=O)NCc2ccco2)c(=O)c2nn(-c3ccccc3)c(C)c12	.	.	.	.
CN(C)/C=C(\C#N)C(=O)N/N=C/c1ccc(F)cc1	.	.	.	.
Cc1ccn2cc(-c3cccc(NC(=O)C(C)C)c3)nc2c1	.	.	.	.
Cc1ccc(C2C3C(=O)N(c4ccc(C)cc4)C(=O)C3N3CCCN23)cc1 (stereo not given)	.	.	.	.
COc1ccc2ccccc2c1C(=O)/C=C\c1ccoc1	.	6.6	.	23
CCOC(=O)CSc1nnc([C@H](CC(C)C)NC(=O)OC(C)(C)C)o1	.	.	.	/
CC1=C(C)CS(=O)N(c2ccc(S(N)(=O)=O)cc2)C1 (stereo not given)	.	.	30	.
CCOC(=O)N1CCN(C(=O)c2ccc(Cn3c(=S)[nH]c4ccc(Br)cc4c3=O)cc2)CC1	.	.	.	.
Cc1cc(/C=N/NC(N)=S)c(C)n1-c1ccc(Br)cc1	.	.	.	41.8
